Laboratory results from ChEMBL document CHEMBL3297646, “Structure-activity relationship study of non-steroidal NPC1L1 ligands identified through cell-based assay using pharmacological chaperone effect as a readout” (Bioorg Med Chem, 2014).
Calls of active or inactive are those of the source. The calls are words filed in the database; no cut-off is given here.

Legend:
[1] = molecular target: T1, NPC1-like intracellular cholesterol transporter 1 (Homo sapiens) (UniProt Q9UHC9); test: Binding affinity to human GFP-tagged NPC1L1 L1072T/L1168I mutant expressed in HEK293 cells assessed as localization to plasma membrane at 30 uM after 24 hrs by fluorescence microscopic analysis; format: cell-based
T1 sequence (whole entry): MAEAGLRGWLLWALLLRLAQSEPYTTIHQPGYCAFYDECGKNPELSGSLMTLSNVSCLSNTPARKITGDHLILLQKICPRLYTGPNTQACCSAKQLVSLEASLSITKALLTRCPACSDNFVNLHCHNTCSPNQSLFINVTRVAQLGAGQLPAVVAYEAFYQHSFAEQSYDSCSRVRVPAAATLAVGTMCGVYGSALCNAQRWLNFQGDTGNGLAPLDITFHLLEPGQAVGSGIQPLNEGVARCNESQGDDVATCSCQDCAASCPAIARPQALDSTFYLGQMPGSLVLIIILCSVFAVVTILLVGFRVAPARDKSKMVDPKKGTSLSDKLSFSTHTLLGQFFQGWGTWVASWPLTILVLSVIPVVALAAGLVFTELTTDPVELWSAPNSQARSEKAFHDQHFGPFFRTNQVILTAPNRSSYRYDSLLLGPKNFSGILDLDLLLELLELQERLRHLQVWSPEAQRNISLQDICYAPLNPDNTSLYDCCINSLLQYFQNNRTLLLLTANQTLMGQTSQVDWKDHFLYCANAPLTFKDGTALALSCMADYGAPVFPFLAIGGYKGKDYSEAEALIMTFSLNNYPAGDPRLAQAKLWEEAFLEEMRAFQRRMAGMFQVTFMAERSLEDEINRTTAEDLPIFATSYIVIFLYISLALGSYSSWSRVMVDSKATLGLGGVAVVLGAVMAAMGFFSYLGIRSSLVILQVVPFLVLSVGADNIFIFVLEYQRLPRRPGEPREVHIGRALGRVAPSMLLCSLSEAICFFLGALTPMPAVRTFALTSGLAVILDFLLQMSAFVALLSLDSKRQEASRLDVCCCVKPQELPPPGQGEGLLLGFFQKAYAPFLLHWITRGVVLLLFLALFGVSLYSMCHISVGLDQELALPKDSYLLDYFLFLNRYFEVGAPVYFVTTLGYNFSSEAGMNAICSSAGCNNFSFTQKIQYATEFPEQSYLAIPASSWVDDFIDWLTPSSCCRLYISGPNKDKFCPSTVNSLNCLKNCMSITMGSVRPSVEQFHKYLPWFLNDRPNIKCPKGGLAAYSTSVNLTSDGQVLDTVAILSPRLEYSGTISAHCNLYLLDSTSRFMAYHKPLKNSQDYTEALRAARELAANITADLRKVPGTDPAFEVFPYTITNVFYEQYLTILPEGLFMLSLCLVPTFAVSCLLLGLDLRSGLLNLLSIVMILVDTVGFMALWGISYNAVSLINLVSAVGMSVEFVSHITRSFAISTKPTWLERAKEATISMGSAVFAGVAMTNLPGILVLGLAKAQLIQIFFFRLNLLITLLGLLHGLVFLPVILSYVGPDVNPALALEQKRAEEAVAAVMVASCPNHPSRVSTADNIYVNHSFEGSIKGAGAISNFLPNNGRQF
In short: (§1)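 HEK293 cells stably expressing EGFP-tagged NPC1L1 L1072T/L1168I were plated on poly-D-lysine-coated glass-bottomed wells (20 µg/mL in PBS) and grown 24 h. They were then exposed to compound at 10 or 30 µM (0.1% final DMSO) and fixed in 3.7% formaldehyde-PBS. Read-out was % of EGFP signal localized to the plasma membrane.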

[2] = molecular target: T1, NPC1-like intracellular cholesterol transporter 1 (Homo sapiens); test: Binding affinity to human GFP-tagged NPC1L1 L1072T/L1168I mutant expressed in HEK293 cells assessed as localization to plasma membrane at 10 uM after 24 hrs by fluorescence microscopic analysis; format: cell-based; in short: as §1
HEK293 = test: Cytotoxicity against HEK293 cells transfected with human GFP-tagged NPC1L1 L1072T/L1168I mutant at 30 uM; format: cell-based; settings: hek293, 30 µM
[3] = molecular target: T1, NPC1-like intracellular cholesterol transporter 1 (Homo sapiens); test: Binding affinity to human EGFP-tagged NTD-deleted NPC1L1 L1072T/L1168I mutant expressed in HEK293 cells assessed as protein stabilization after 24 hrs by fluorescence assay; format: cell-based
In short: (§2)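 Steady-state levels of full-length or NTD-deleted NPC1L1 L1072T/L1168I-GFP were measured in stably expressing HEK293 cells treated with compound at 1–30 µM or vehicle. GFP fluorescence in cell lysates was normalized to total protein by bicinchoninic acid assay. Values are expressed as % of vehicle-treated cells.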

[4] = molecular target: T1, NPC1-like intracellular cholesterol transporter 1 (Homo sapiens); test: Binding affinity to human EGFP-tagged full-length NPC1L1 L1072T/L1168I mutant expressed in HEK293 cells assessed as protein stabilization after 24 hrs by fluorescence assay; format: cell-based; in short: as §2
[5] = molecular target: T1, NPC1-like intracellular cholesterol transporter 1 (Homo sapiens); test: Binding affinity to human EGFP-tagged NTD-deleted NPC1L1 L1072T/L1168I mutant expressed in HEK293 cells assessed as localization to plasma membrane after 24 hrs by fluorescence microscopic analysis; format: cell-based
In short: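 Stable HEK293 lines expressing NTD-deleted NPC1L1 L1072T/L1168I-EGFP were grown 24 h on poly-D-lysine-coated glass-bottomed wells and treated with compound (0.1% final DMSO). Cells were fixed in 3.7% formaldehyde-PBS with Hoechst-33342 nuclear counterstain. NPC1L1-GFP localization was examined by fluorescence imaging.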

Homo sapiens = species on record: Homo sapiens; test: Selectivity for human GFP-tagged NPC1L1 L1072T/L1168I mutant over LXR (unknown origin)
[6] = molecular target: Liver X receptor (Homo sapiens) (UniProt Q13133+P55055); test: Activation of LXR (unknown origin) expressed in HEK293 cells at 30 uM after 16 hrs by luciferase reporter gene assay; format: cell-based

| Compound | Activity [1] | Activity [2] | other results |
| --- | --- | --- | --- |
| CCCCn1c(=O)c2ccccc2c2cc(C(=O)NC3CCCC3)ccc21 | 0% | – | – |
| CCCCCCn1c(=O)c2c(c3cc(C(=O)N(CC)C4CC4)ccc31)CCCCC2 | – | 1% | Activity (HEK293): Toxic |
| CCCCn1c(=O)c2ccccc2c2cc(C(=O)NC(C)C)ccc21 | 49% | 0% | – |
| CCCCn1c(=O)c2c(c3cc(C(=O)N4CCCC4)ccc31)CCCCC2 | 33% | 1% | – |
| CCN(CC)C(=O)c1ccc2c(c1)c1ccccc1c(=O)n2CC | 4% | – | – |
| CCCn1c(=O)c2c(c3cc(C(=O)N(CC)C4CC4)ccc31)CCCCC2 | 39% | 0% | – |
| CCCCCn1c(=O)c2c(c3cc(C(=O)N(CC)C4CC4)ccc31)CCCCC2 | 35% | 3% | – |
| CCCCn1c(=O)c2c(c3cc(C(=O)NC4CCCC4)ccc31)CCCCC2 | 16% | 6% | – |
| CCCCn1c(=O)c2ccccc2c2cc(C(=O)N(CC)CC)ccc21 | 45% | 1% | – |
| CCN(C(=O)c1ccc2c(c1)c1c(c(=O)n2Cc2ccccc2)CCCCC1)C1CC1 | 14% | 0% | – |
| CCN(CC)C(=O)c1ccc2c(c1)c1ccccc1c(=O)n2Cc1ccccc1 | 0% | – | – |
| CCN(CC)C(=O)c1ccc2c(c1)c1ccccc1c(=O)n2CCCC(=O)N(C)C | 0% | – | – |
| CCCCn1c(=O)c2c(c3cc(C(=O)NCC)ccc31)CCCCC2 | 28% | 0% | – |
| CCCCN1C(=O)CCc2cc(C(=O)N(CC)CC)ccc21 | 1% | – | – |
| CCCCn1c(=O)c2c(c3cc(C(N)=O)ccc31)CCCCC2 | 0% | – | – |
| CCCCn1c(=O)c2ccccc2c2cc(C(=O)NC3CC3)ccc21 | 55% | 14% | – |
| CCCCn1c(=O)c2ccccc2c2cc(C(=O)NC)ccc21 | 24% | 1% | – |
| CCN(C(=O)c1ccc2c(c1)c1c(c(=O)n2CCO)CCCCC1)C1CC1 | 0% | – | – |
| CCCCn1c(=O)c2c(c3cc(C(=O)Nc4ccccc4)ccc31)CCCCC2 | 0% | – | – |

| Compound | Activity [1] | Activity [2] | other results |
| --- | --- | --- | --- |
| CCCCn1c(=O)c2ccccc2c2cc(C(=O)N3CCOCC3)ccc21 | 0% | – | – |
| CCN(CC)C(=O)c1ccc2[nH]c(=O)c3ccccc3c2c1 | 0% | – | – |
| CCCCn1c(=O)c2ccccc2c2cc(C(=O)N(C)C)ccc21 | 4% | – | – |
| CCCCn1c(=O)c2ccccc2c2cc(C(=O)N3CCCCC3)ccc21 | 47% | 0% | – |
| CCCCn1c(=O)c2c(c3cc(C(=O)N(CC)CC)ccc31)CCCC2 | 42% | 2% | – |
| CCN(CC)C(=O)c1ccc2c(c1)c1ccccc1c(=O)n2CC(=O)N(C)C | 0% | – | – |
| CCN(C(=O)c1ccc2c(c1)c1c(c(=O)n2CCOC)CCCCC1)C1CC1 | 0% | – | – |
| CCCCn1c(=O)c2c(c3cc(C(=O)N(CC)CC)ccc31)CCCCCC2 | 44% | 5% | – |
| CCCCn1c(=O)c2ccccc2c2cc(C(=O)NCc3ccccc3)ccc21 | 0% | – | – |
| CCCCn1c(=O)c2ccccc2c2cc(C(=O)N(CCO)CCO)ccc21 | 0% | – | – |
| CCN(C(=O)c1ccc2[nH]c(=O)c3c(c2c1)CCCCC3)C1CC1 | 0% | – | Activity [3]: Active; Activity [4]: Active |
| CCCCn1c(=O)c2c(c3cc(C(=O)NC(C)(C)C)ccc31)CCCCC2 | 1% | – | – |
| CCCCn1c(=O)c2c(c3cc(C(=O)N(C)C)ccc31)CCCCC2 | 2% | – | – |
| CCCCn1c(=O)c2c(c3cc(C(=O)N(C)C4CC4)ccc31)CCCCC2 | 21% | 1% | – |
| CCCCNC(=O)c1ccc2c(c1)c1c(c(=O)n2CCCC)CCCCC1 | 18% | 0% | – |
| CCCCn1c(=O)c2c(c3cc(C(=O)N(CC)C4CC4)ccc31)CCCCC2 | 45% | 8% | Activity [3]: Active; Activity [5]: Active; Selectivity ratio (Homo sapiens): 2; Activity [4]: Active; Activity [6]: inactive |
| CCN(CC)C(=O)c1ccc2c(c1)c1ccccc1c(=O)n2C | 0% | – | – |
| CCCCn1c(=O)c2c(c3cc(C(=O)NCCO)ccc31)CCCCC2 | 0% | – | – |
| CCCCn1c(=O)c2c(c3cc(C(=O)NC)ccc31)CCCCC2 | 23% | 0% | – |

| Compound | Activity [1] | Activity [2] | other results |
| --- | --- | --- | --- |
| CCCCn1c(=O)c2c(c3cc(C(=O)NCCC)ccc31)CCCCC2 | 36% | 0% | – |
| CCN(C(=O)c1ccc2c(c1)c1c(c(=O)n2C(C)C)CCCCC1)C1CC1 | – | 0% | Activity (HEK293): Toxic |
| CCN(C(=O)c1ccc2c(c1)c1c(c(=O)n2C)CCCCC1)C1CC1 | 0% | – | – |
| CCCCn1c(=O)c2c(c3cc(C(=O)NC(C)C)ccc31)CCCCC2 | 25% | 0% | – |
| CCCCn1c(=O)c2c(c3cc(C(=O)N(CC)CC)ccc31)CCCCC2 | 42% | 14% | – |
| CCCCn1c(=O)c2ccccc2c2cc(C(=O)N(CCC)CCC)ccc21 | 50% | 14% | – |
| CCN(C(=O)c1ccc2c(c1)c1c(c(=O)n2CC)CCCCC1)C1CC1 | 7% | – | Activity [3]: Active; Activity [4]: Active |
| CCN(CC)C(=O)c1ccc2c(c1)c1ccccc1c(=O)n2CCCC(=O)O | 0% | – | – |
| CCN(CC)C(=O)c1ccc2c(c1)c1ccccc1c(=O)n2CC(=O)O | 0% | – | – |
| CCN(CC)C(=O)c1ccc2c(c1)c1ccccc1c(=O)n2Cc1ccc(OC)cc1 | 18% | 0% | – |
| CCCCN1C(=O)c2ccccc2Oc2cc(C(=O)N(CC)CC)ccc21 | 3% | – | – |
| CCCCn1c(=O)c2c(c3cc(C(=O)NC4CCCCC4)ccc31)CCCCC2 | 5% | 2% | – |
| CCCC(=O)N1CC2=C(CCCC2)c2cc(C(=O)N(CC)CC)ccc21 | 1% | – | – |
| CCCCN(CCCC)C(=O)c1ccc2c(c1)c1ccccc1c(=O)n2CCCC | – | 18% | Activity (HEK293): Toxic |
| CCCCn1c(=O)c2ccccc2c2cc(C(=O)NC3CCCCC3)ccc21 | 11% | 3% | – |
| CCCCn1c(=O)c2c(c3cc(C(=O)NC4CC4)ccc31)CCCCC2 | 49% | 3% | – |
| CCCCn1c(=O)c2ccccc2c2cc(C(N)=O)ccc21 | 0% | – | – |
| CCCCn1c(=O)c2ccccc2c2cc(C(=O)NC(C)(C)C)ccc21 | 41% | 11% | – |
| CCCCn1c(=O)c2c(c3cc(C(=O)N(CC)CC)ccc31)CCC2 | 15% | 1% | – |
